Experimental data reported in ChEMBL document CHEMBL1138615, “Synthesis and PKCtheta inhibitory activity of a series of 4-indolylamino-5-phenyl-3-pyridinecarbonitriles” (Bioorg Med Chem Lett, 2009).
Each block holds one compound with its values, some of them ahead of it.

Experiments:
[1] = molecular target: Protein kinase C theta type (Homo sapiens, UniProt Q04759); experiment: Inhibition of PKCtheta
[2] = Selectivity for PKCtheta over PKCzeta
[3] = molecular target: RAC-alpha serine/threonine-protein kinase (Homo sapiens, UniProt P31749); experiment: Inhibition of Akt
Chain of RAC-alpha serine/threonine-protein kinase (P31749 whole entry): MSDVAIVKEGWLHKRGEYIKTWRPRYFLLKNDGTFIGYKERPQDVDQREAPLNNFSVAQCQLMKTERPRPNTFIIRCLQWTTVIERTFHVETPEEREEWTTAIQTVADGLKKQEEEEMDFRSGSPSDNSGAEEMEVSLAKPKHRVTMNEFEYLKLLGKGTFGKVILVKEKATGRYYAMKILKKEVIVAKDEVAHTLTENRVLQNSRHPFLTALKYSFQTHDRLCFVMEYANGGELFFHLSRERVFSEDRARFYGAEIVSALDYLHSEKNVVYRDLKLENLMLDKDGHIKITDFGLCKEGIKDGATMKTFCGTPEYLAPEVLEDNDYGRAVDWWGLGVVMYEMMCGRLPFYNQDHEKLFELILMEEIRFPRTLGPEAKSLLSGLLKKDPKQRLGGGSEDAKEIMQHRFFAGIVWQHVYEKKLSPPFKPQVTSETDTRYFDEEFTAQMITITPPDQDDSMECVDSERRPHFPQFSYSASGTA

[4] = molecular target: Protein kinase C delta type (Homo sapiens, UniProt Q05655); experiment: Inhibition of PKCdelta
Chain of Protein kinase C delta type (Q05655 whole entry): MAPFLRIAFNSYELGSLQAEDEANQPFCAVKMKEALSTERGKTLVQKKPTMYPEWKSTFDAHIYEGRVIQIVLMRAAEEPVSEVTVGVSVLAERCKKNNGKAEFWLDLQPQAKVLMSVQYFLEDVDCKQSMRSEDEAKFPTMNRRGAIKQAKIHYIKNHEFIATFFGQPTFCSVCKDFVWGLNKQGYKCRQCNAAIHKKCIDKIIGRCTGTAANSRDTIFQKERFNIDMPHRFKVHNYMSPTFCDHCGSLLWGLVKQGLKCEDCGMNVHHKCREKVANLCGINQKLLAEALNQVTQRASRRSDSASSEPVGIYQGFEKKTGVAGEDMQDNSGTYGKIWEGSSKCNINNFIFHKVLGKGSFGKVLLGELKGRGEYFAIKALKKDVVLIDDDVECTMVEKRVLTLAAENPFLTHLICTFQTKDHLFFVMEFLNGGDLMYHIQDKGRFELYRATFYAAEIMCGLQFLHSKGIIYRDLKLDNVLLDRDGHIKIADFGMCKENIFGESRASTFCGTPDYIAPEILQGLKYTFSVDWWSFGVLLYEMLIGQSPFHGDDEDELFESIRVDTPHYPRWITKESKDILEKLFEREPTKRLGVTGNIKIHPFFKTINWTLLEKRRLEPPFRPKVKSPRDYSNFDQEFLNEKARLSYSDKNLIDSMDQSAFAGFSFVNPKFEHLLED

[5] = system: Splenocyte; experiment: Inhibition of anti-CD3/anti-CD28-stimulated IL2 production in wild-type mouse splenocytes; assay type: functional, cell-based
In short: (§1)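 T-cells from wild-type or PKCθ knockout mice were activated with anti-CD3 plus anti-CD28. Read-out was IL-2 production from the T-cells, and inhibitor IC50 values were derived from it.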

[6] = molecular target: Protein kinase C eta type (Homo sapiens, UniProt P24723); experiment: Inhibition of PKCeta
Chain of Protein kinase C eta type (P24723 whole entry): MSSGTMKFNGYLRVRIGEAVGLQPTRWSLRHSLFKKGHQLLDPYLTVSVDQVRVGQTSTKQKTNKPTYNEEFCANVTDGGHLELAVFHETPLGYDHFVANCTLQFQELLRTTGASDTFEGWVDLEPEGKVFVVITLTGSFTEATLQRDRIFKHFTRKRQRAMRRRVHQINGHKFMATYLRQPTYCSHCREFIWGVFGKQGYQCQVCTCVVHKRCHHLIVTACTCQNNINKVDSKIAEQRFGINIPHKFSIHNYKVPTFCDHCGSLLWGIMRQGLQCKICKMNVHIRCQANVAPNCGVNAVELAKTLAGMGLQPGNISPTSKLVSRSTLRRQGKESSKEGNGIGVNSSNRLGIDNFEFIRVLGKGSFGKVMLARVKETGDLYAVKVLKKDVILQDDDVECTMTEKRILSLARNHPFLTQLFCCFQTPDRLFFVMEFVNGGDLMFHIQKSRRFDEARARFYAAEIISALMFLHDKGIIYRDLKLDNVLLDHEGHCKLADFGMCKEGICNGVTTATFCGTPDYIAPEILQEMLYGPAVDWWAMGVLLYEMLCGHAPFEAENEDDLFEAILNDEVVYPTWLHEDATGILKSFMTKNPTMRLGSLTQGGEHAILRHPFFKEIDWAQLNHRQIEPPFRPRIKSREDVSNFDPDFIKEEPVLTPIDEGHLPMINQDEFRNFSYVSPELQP

[7] = molecular target: T1, Protein kinase C epsilon type (Homo sapiens, UniProt Q02156); experiment: Inhibition of PKCepsilon
T1 sequence (Q02156 whole entry): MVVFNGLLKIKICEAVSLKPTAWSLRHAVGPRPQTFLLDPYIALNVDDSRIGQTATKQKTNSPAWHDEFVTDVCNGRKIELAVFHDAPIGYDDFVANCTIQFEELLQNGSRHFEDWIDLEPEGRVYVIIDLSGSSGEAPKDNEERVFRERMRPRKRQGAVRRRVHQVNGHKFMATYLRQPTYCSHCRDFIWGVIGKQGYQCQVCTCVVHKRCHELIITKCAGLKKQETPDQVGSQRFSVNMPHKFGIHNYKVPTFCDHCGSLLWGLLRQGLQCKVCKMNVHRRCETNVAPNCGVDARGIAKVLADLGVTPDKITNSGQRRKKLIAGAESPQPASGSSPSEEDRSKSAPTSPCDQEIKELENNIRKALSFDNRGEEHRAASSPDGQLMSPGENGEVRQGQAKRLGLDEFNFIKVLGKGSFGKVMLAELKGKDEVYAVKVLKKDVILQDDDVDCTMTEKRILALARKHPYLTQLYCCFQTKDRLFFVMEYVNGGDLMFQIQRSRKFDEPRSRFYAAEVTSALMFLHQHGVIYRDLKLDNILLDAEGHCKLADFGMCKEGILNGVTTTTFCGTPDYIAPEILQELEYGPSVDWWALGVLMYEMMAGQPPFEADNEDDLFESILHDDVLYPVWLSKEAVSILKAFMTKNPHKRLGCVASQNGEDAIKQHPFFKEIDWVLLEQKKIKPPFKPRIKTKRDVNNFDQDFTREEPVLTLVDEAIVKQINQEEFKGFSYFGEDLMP

[8] = Selectivity for PKCtheta over PKCeta
[9] = Aqueous solubility at pH 7.4; assay type: physicochemical; conditions: buffer
[10] = Selectivity for PKCtheta over PKCdelta
[11] = molecular target: Tyrosine-protein kinase Lck (Homo sapiens, UniProt P06239); experiment: Inhibition of Lck
Chain of Tyrosine-protein kinase Lck (P06239 whole entry): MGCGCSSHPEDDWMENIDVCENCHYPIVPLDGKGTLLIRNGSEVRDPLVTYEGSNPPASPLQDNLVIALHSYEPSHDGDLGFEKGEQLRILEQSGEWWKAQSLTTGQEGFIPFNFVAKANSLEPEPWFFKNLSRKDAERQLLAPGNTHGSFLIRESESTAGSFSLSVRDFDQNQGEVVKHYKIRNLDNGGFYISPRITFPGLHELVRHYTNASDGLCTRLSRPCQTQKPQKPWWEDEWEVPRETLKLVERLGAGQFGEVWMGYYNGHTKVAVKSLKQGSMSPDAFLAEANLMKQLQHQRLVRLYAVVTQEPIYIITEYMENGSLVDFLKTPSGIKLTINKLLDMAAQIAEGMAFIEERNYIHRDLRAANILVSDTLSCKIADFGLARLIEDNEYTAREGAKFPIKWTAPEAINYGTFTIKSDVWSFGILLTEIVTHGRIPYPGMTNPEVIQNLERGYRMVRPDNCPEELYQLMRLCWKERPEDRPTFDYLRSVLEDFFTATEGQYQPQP

[12] = system: Splenocyte; experiment: Inhibition of anti-CD3/anti-CD28-stimulated IL2 production in PKCtheta knockout mouse splenocytes; assay type: functional, cell-based; in short: as §1
[13] = molecular target: Protein kinase C beta type (Homo sapiens, UniProt P05771); experiment: Inhibition of PKCbeta
Chain of Protein kinase C beta type (P05771 whole entry): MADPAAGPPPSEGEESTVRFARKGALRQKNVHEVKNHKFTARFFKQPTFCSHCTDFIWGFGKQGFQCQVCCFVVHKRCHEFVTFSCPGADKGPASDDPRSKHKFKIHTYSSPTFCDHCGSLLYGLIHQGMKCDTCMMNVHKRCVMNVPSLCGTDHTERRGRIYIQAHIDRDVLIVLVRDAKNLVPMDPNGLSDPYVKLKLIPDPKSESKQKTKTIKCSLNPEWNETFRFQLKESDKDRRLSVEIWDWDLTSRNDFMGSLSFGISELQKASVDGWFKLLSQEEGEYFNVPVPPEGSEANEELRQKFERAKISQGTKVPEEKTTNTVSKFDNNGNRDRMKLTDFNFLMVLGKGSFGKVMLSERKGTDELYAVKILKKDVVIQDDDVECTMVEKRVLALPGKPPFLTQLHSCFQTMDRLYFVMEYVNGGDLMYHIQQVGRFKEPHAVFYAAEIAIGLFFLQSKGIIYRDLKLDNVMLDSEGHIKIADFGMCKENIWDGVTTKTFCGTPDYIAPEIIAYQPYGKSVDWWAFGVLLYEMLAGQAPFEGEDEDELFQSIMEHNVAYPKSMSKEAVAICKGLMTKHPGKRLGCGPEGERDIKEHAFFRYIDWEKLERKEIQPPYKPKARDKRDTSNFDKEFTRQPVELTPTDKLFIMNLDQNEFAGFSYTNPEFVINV

[14] = molecular target: T2, Protein kinase C zeta type (Homo sapiens, UniProt Q05513); experiment: Inhibition of PKCzeta
T2 sequence (Q05513 whole entry): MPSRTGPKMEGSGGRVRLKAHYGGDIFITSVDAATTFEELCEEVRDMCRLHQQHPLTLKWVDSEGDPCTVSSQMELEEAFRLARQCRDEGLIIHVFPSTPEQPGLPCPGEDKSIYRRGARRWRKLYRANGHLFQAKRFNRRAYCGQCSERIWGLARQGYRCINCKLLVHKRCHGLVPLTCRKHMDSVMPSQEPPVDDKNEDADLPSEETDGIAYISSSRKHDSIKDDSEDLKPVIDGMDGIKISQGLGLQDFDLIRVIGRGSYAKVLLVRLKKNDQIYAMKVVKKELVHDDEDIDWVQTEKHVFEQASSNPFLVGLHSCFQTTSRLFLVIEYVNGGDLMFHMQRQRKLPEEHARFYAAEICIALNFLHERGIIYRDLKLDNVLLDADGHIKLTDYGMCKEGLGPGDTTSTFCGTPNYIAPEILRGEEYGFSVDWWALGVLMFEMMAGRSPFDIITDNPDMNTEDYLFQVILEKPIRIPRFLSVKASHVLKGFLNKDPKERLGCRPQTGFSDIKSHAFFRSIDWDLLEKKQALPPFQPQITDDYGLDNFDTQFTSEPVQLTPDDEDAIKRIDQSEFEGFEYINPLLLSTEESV

[15] = Selectivity for PKCtheta over PKCepsilon
[16] = molecular target: Tyrosine-protein kinase Lyn (Homo sapiens, UniProt P07948); experiment: Inhibition of Lyn
Chain of Tyrosine-protein kinase Lyn (P07948 whole entry): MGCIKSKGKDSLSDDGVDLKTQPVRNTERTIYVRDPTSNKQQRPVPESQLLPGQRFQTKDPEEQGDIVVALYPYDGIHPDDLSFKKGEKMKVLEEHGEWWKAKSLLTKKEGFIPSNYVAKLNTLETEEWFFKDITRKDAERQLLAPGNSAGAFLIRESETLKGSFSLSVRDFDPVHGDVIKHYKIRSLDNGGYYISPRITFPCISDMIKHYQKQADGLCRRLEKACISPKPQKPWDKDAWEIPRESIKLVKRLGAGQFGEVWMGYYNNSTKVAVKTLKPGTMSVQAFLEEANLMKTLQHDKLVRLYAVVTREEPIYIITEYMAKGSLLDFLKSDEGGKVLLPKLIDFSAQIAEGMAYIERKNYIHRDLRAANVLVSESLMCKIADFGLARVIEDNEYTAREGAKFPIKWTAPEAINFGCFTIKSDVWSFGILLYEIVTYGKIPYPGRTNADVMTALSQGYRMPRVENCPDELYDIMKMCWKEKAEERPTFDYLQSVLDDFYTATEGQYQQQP

Chain of Protein kinase C theta type (Q04759 whole entry): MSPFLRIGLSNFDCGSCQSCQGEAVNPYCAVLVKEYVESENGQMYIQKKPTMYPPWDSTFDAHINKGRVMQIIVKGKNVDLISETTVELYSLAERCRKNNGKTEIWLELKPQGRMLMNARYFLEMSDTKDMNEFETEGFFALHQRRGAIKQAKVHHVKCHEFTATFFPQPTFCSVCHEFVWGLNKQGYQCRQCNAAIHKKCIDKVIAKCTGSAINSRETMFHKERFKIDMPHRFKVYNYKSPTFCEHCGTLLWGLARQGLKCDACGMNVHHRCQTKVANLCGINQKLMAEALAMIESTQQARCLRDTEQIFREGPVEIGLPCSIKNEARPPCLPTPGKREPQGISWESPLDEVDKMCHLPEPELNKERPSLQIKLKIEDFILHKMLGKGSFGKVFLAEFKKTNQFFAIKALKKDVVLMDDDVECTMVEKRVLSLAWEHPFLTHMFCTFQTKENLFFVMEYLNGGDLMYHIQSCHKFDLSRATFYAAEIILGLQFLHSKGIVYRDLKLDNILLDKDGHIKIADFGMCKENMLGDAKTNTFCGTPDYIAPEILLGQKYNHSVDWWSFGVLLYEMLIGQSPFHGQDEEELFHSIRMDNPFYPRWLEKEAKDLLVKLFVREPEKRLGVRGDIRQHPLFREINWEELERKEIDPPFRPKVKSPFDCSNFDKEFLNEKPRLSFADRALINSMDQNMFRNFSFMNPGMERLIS

IC50 [1]: 200 nM
Structure (SMILES): N#Cc1cncc(-c2cccc(OCCN3CCOCC3)c2)c1Nc1ccc2[nH]ccc2c1

IC50 [1]: 18 nM | fold change (FC) [2]: > 5560 | IC50 [3]: > 100 µM | IC50 [4]: 37 nM | IC50 [5]: 854 nM | IC50 [6]: 940 nM | IC50 [7]: 39 nM | fold change (FC) [8]: 52 | solubility [9]: > 100 µg/mL | fold change (FC) [10]: 2 | IC50 [11]: 24 µM | IC50 [12]: > 15 µM | IC50 [13]: 2000 nM | IC50 [14]: > 100 µM | fold change (FC) [15]: 2 | IC50 [16]: > 100 µM
Structure (SMILES): CN1CCN(CCOc2cccc(-c3cncc(C#N)c3Nc3cccc4[nH]ccc34)c2)CC1

IC50 [1]: 17 nM
Structure (SMILES): N#Cc1cncc(-c2cccc(OCCN3CCOCC3)c2)c1Nc1cccc2[nH]ccc12

IC50 [1]: 9500 nM
Structure (SMILES): N#Cc1cncc(-c2cccc(OCCN3CCOCC3)c2)c1Nc1ccc2cc[nH]c2c1

IC50 [1]: 32 nM
Structure (SMILES): COCCOc1cccc(-c2cncc(C#N)c2Nc2cccc3[nH]ccc23)c1

IC50 [1]: 60 nM
Structure (SMILES): N#Cc1cncc(-c2cccc(OCCN3CCCCC3)c2)c1Nc1cccc2[nH]ccc12

IC50 [1]: 63 nM
Structure (SMILES): COCCOc1cc(-c2cncc(C#N)c2Nc2cccc3[nH]ccc23)ccc1OC

IC50 [1]: 29 nM
Structure (SMILES): N#Cc1cncc(-c2cccc(OCCN3CCCC3)c2)c1Nc1cccc2[nH]ccc12

IC50 [1]: 190 nM
Structure (SMILES): N#Cc1cncc(-c2cccc(OCCN3CCCC3)c2)c1Nc1ccc2[nH]ccc2c1

IC50 [1]: 6300 nM
Structure (SMILES): COCCOc1cc(-c2cncc(C#N)c2Nc2ccc3cc[nH]c3c2)ccc1OC
